# Source: PubChem BioAssay
# Only some compounds are listed: those with a hit (about 3.8% of all), similar ones and a draw of the others.
# ANO1 block: mouse TMEM16A channel inhibition, primary screen | normalized B-score (activity score, 25-100; higher = stronger inhibition) at 10 µM | HEK293 TMEM16A/YFP iodide influx fluorescence, ionomycin | 310,000 compounds, 1.2% hits;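 active = ratio plate-corrected score three or more library SD toward inhibition, starting fluorescence score within five deviations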;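 note: score derived from kinetic fluorescence span divided by baseline fluorescence per well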
# Target sequence (Q8BHY3 whole entry, looked up): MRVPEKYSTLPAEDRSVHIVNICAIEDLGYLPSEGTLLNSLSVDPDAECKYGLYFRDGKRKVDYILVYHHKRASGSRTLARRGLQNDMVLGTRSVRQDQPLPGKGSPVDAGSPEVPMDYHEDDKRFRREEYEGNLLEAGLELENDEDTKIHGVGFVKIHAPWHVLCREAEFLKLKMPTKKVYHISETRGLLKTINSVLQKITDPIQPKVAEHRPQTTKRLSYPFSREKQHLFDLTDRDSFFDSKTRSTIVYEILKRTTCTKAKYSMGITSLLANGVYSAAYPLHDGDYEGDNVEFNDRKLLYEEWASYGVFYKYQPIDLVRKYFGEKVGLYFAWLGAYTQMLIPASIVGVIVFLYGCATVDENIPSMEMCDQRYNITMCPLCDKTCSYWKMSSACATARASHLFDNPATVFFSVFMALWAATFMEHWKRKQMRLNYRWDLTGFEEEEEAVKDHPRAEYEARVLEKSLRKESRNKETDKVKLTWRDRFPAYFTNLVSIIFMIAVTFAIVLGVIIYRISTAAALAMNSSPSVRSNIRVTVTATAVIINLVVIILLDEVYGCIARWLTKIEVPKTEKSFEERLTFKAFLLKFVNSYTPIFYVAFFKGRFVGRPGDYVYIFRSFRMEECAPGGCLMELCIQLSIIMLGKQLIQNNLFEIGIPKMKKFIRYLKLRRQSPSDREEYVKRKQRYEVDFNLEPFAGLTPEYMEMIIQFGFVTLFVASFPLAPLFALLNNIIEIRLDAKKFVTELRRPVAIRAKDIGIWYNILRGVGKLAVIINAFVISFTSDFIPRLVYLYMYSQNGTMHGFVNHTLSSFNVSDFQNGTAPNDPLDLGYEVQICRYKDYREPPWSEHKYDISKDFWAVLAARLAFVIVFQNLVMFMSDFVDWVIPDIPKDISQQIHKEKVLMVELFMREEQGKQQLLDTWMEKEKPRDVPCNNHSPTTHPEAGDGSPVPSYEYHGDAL
# Beta cell apopt: beta cell apoptosis inhibition; protection from apoptosis, % (concentration not given with the values); AID 435005; 300,000 compounds, 0.8% hits; INS-1E cytokine-induced death, ATP luminescence, 48 h; percent of positive-control rescue, neutral wells zero;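 active = Every replicate reaches about 75%, or at least half do and their mean reaches it too, limit read from the data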;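 note: 0% = cytokine-treated negative control wells and 100% = positive control rescue; higher means more ATP so stronger rescue from cytokine killing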
# MC4R antag cAMP: antagonists of human melanocortin 4 receptor (MC4R). MC4R-expressing cells, MTII-stimulated cAMP, LANCE TR-FRET. inhibition, % at 6.5 µM. 360,000 compounds, 0.48% hits;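 active = inhibition above its plate's cutoff, the mean of tested wells on that plate plus 3 SD, cut at about 29% in these data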;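 note: 0% = Melanotan II alone and 100% = Melanotan II plus saturating MCL0020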
#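 Material: U2OS-MC4R stable cell line | Reagent: Melanotan II challenge after compound preincubation | Doses: One concentration, 6.5 µM nominal | Incubation: 30-min compound preincubation, 1-h Melanotan II challenge, 1-h detection, room temperature | Signal: TR-FRET cAMP assay | Replicates: One well per compound, no replicates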
# MC4R ag barr: activates human MC4R beta-arrestin recruitment; P32245; U2OS MC4R beta-arrestin complementation, luminescence; percent of melanotan II response, DMSO zero; activation, % at 8.9 µM; 360,000 compounds, 0.98% hits;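 active = activation above a per-plate cutoff, the mean activation of sample wells on that plate plus 3 SD, cut at about 8% in these data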
# CSC inhib: cancer stem cell inhibition; cancer stem cell-like cells viability, luminescence; inhibition, % at 7.5 µM; 300,000 compounds, 1.1% hits; AID 2717; in the data active = inhibition above about 75%; tested in HMLE shEcad cells
# ANO1 activ: activates or potentiates the mouse TMEM16A chloride channel; HEK293 TMEM16A/YFP-H148Q/I152L, iodide quench fluorescence; active compounds read low; B-score at 10 µM; 340,000 compounds, 0.3% hits; Q8BHY3;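 active = fluorescence-ratio B-score plate-corrected deviation score at least 3 library SD below zero, with starting fluorescence score within 5 deviations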;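 note: channel opened by trigger with iodide after compound preincubation; score built on the fluorescence ratio of max minus min over baseline; more negative score means more quench and so TMEM16A activation or potentiation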
# TMEM16A reconf: TMEM16A (mouse) chloride channel inhibition, re-confirmation. shares compounds with ANO1 block. HEK293 TMEM16A/YFP-H148Q, iodide quench fluorescence; ionomycin added to raise cell calcium. inhibition, % at 10 µM. 2,300 compounds, 39% hits;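 active = mean duplicate percent inhibition, scaled so buffer wells are 0 and the reference blocker 100, over three buffer SD above buffer mean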
# TMEM16A Ca cntr: calcium mobilization counter-screen hit for TMEM16A inhibitor series; shares compounds with ANO1 block; TMEM16A/YFP HEK293, Fluo4 calcium mobilization; calcium response (% of ionomycin), % at 10 µM; 2,300 compounds, 2% hits; AID 652231;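 active = duplicate-averaged calcium signal over 20% of the ionomycin maximum, relative to buffer baseline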;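 note: each well's signal is peak minus trough fluorescence divided by its pre-addition baseline; 0% = buffer wells and 100% = ionomycin wells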
# YFP-HEK293 quench: counter-screen for TMEM16A inhibitors: effect in parental YFP-HEK293 cells; YFP ratio F(max-min)/F0 at 10 µM; 2,300 tested, under 10 active; shares compounds with ANO1 block; iodide YFP quench, ionomycin;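 active = yellow fluorescent protein signal ratio exceeding the buffer control mean by over 5 SD of those controls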;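 note: ratio is mean of duplicate wells from kinetic YFP trace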
# ClC-1 rat inh: blocks the rat ClC-1 voltage-dependent chloride channel. shares compounds with ANO1 block. CHO ClC-1-YFP, iodide influx fluorescence quench; iodide control reads 0, buffer control 100. ratio percent, % at 10 µM. 2,300 tested, under 10 active. AID 652236;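 active = duplicate-mean ratio percent above the mean of iodide-only control wells, which defines zero, plus 5 of their SD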;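 note: higher percent means stronger block of ClC-1 iodide influx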
# Starred values were filed as active, the others as inactive; i = inactive; . = no result given; ! = not active in a repeat.
SMILES,ANO1 block,Beta cell apopt,MC4R antag cAMP,MC4R ag barr,CSC inhib,ANO1 activ,TMEM16A reconf,TMEM16A Ca cntr,YFP-HEK293 quench,ClC-1 rat inh
Cc1ccc(NS(=O)(=O)c2sc3ccc(Cl)cc3c2C)cc1,100*,-4.8,5.3,2.1,98.3*,i,i,i,-0.98,-7.0
O=C(NNS(=O)(=O)c1ccc(Cl)cc1)c1cccs1,i,-1.6,1.9,0.0,-7.0,i,.,.,.,.
C/C(=N\Nc1ccc(F)cc1F)c1ccccc1O,i,-7.0,2.2,0.5,34.6,i,.,.,.,.
CN(C)c1ccc(-c2sc(Nc3ccccc3)n[n+]2-c2ccc(F)cc2)cc1,i,3.4,2.7,0.4,1.8,i,.,.,.,.
CC(C)CN1C(=O)C(=O)N(CC(=O)c2ccc3c(c2)CCCC3)C1=O,.,-3.0,0.0,1.6,.,i,.,.,.,.
CC(C)(C)S(=O)(=O)N1C[C@H]2CC/C=C\C/C=C\2[C@@H]1CCO,.,.,10.6,1.3,.,.,.,.,.,.
COc1ccc([N+](=O)[O-])cc1NCc1ccccc1C,100*,-11.4,-9.8,-1.3,24.5,i,i,i,-1.17,-9.0
O=S(=O)(c1c(F)cccc1F)N1CCCC2CCCCC21 (centres undefined),.,-6.3,3.4,1.7,3.4,i,.,.,.,.
CNc1nc(SCc2ccccc2Cl)nc2c1CCCC2,100*,5.3,8.4,0.5,78.9*,i,56.0%*,i,-1.09,-0.5
O=C(CSc1ccc(Cl)cc1)N1CCN(c2ncc(C(F)(F)F)cc2Cl)CC1,100*,-1.1,16.9,1.7,42.1,i,i,i,-0.925,2.5
COc1ccc(-n2c(-c3ccccc3)c[n+]3c2CCC3)cc1,i,46.4,1.1,-0.7,-6.5,i,.,.,.,.
Cc1[nH]c(=O)sc1C(=O)NCc1ccc([N+](=O)[O-])cc1,.,.,0.7,0.0,.,.,.,.,.,.
COc1cccc(C(=O)NC(C)c2ccc(-c3ccccc3)cc2)c1OC (centres undefined),25*,1.4,15.0,5.0,22.1,i,24.5%*,i,-1.09,-10.0
CCc1nc2ccc(C(=O)NCCCn3ccnc3)cn2c1N(C)C(=O)COc1ccccc1,.,.,7.7,0.3,.,.,.,.,.,.
Cc1ccccc1C(=O)Oc1cccc(Nc2ncnc3ccccc23)c1,25*,56.1,1.7,-1.4,-9.6,i,29.5%*,i,-0.923,-13.5
O=C(Cn1[nH]c(=O)c2ccccc2c1=O)OCC(=O)N(Cc1ccccc1)Cc1ccccc1,100*,-2.9,12.5,-1.9,-15.7,i,i,24.0%*,-0.898,-13.5
O=C(NCC(c1ccco1)N1CCc2ccccc2C1)c1cccc(Br)c1 (centres undefined),i,-1.9,7.3,-3.4,3.0,i,.,.,.,.
O=C(Nc1nc(-c2ccccc2)cs1)c1ccc2c(=O)n3c(nc2c1)CCCCC3,100*,4.0,26.4,-2.9,.,i,i,i,-1.2,-1.5
Oc1ccc(C=NNc2ccccn2)c(O)c1,.,.,-6.4,0.2,.,i,.,.,.,.
CN1CCN(C(=O)NC2CCCN2S(=O)(=O)c2ccc(Cl)cc2)CC1 (centres undefined),i,-6.2,2.1,0.3,-8.6,i,i,i,-1.04,-1.5
c1cncc(CNCc2ccco2)c1,i,2.7,9.1,-1.9,7.1,i,.,.,.,.
C=CCn1c(SCC(=O)Nc2nnc(CC)s2)nnc1-c1ccncc1,i,3.1,25.0,-2.7,-2.4,i,.,.,.,.
Cc1ccc(Cn2ccc(-c3cnc(-c4ccccc4)s3)n2)cc1,100*,-7.0,12.0,1.0,-5.3,i,19.5%*,i,-1.03,-5.5
CNc1cc(C)nc(-n2nc(C)cc2C)n1,i,4.0,4.8,0.2,-11.7,i,.,.,.,.
CCOc1ccc(CCNC(=O)c2ccc(N3CCCC3=O)cc2)cc1OCC,25*,1.3,8.6,-0.4,-4.6,i,i,i,-1.21,-10.0
SMILES,ANO1 block,Beta cell apopt,MC4R antag cAMP,MC4R ag barr,CSC inhib,ANO1 activ,TMEM16A reconf,TMEM16A Ca cntr,YFP-HEK293 quench,ClC-1 rat inh
Cc1ccc2[nH]c3c(N4CCN(Cc5ccccc5)CC4)ncnc3c2c1,100*,68.6,2.0,0.2,23.0,i,37.5%*,i,-1.08,-22.0
C/C(=N/NC(=O)c1ccc(Br)o1)c1cccc(NC(=O)c2ccc(F)cc2)c1,i,.,10.2,-0.1,-5.5,i,.,.,.,.
Cc1cc(C)c(C#N)c(SCc2ccccc2)n1,25*,-3.6,-15.3,6.8,.,i,i,i,-1.06,-10.5
CN1CCc2c(sc(/N=C/c3c[nH]c4ccccc34)c2C#N)C1,i,3.7,-2.9,-1.7,-19.1,i,.,.,.,.
S=C(Nc1ccc(N2CCOCC2)cc1)Nc1ccc2nc(-c3ccco3)c(-c3ccco3)nc2c1,i,-5.0,-4.5,1.2,-3.7,i,i,i,-1.07,-38.0
COc1c(C(CC(C)C)OC(C)=O)ccc2c1C(=O)OCc1cc(C)cc(O)c1O2 (centres undefined),100*,.,7.0,8.6*,-14.2,i,23.5%*,i,-1.06,-14.5
Cc1ccc(SCc2ccc(C(=O)N3CCCCC3)cc2)cc1,100*,-9.2,-2.5,1.1,24.0,i,i,i,-1.1,-5.5
CCOC(=O)c1sc(N2C(=O)C(O)=C(C(=O)c3ccc(C)o3)C2c2ccc(OC)c(OC)c2)nc1C (centres undefined),i,-12.6,27.5,-4.1,-20.5,i,.,.,.,.
COc1ccc(O)c(CN2CCCC(N3CCc4ccccc4C3)C2)c1 (centres undefined),i,.,2.2,-1.6,.,i,.,.,.,.
Nc1nc(-c2ccccc2)c(-c2ccccc2)n1N,i,-2.4,0.5,0.6,-6.8,i,i,i,-1.16,-9.5
COc1cc(C)c(C(=O)Oc2cc(C)c(C(=O)O)c(O)c2)c(O)c1,100*,-2.3,11.2,0.5,-7.0,i,17.5%*,i,-0.942,-7.5
COc1ccc(C(O)c2ncc(-c3ccccc3)[nH]2)c(OC)c1 (centres undefined),.,.,15.8,0.5,.,.,.,.,.,.
COc1ccc(CNc2nc(NC(C)=O)nn2-c2ccccc2)cc1,i,-1.1,-5.5,0.6,-9.2,i,.,.,.,.
O=C(COCc1nc2ccccc2c(=O)[nH]1)NC1CCCC1,100*,-0.2,2.9,1.5,12.6,i,i,i,-1.1,-7.5
